This note sets out measurements from PubChem BioAssay AID624204 (Sanford-Burnham Center for Chemical Genomics, 2012).

Among all 360,000 compounds or so, about 770 (0.21%) were called active.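 The calls were made as follows: active = inhibition at least 30% at 10 µM, raw YFP signal under a set limit, fluorescence ratio 0.5 to 1.5; inactive = the rest.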 Shown is part of a subset that was picked to be rich in actives.

The target of the assay is Sentrin-specific protease 1 (Homo sapiens) (UniProt Q9P0U3). Put plainly: human SENP1 catalytic domain inhibitors, primary screen, biochemical, FRET, uHTS (AID 624204).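 Also: 0% = enzyme with DMSO and 100% = no enzyme wells.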 To be noted: recombinant SENP1 catalytic domain, CyPet-SUMO1-YPet FRET cleavage; at 10 µM; stronger effect = higher value. In short, it runs like this: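 Compound: 10 µM single point, 0.5% DMSO; Test system: hSENP1 catalytic domain, recombinant; Timing: 50 min reaction at room temperature; Technique: FRET, CFP and YFP emission; Control set: no-enzyme wells low, DMSO-plus-enzyme wells high control.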
Sentrin-specific protease 1 (Homo sapiens), sequence (Q9P0U3 419-644 limits assumed): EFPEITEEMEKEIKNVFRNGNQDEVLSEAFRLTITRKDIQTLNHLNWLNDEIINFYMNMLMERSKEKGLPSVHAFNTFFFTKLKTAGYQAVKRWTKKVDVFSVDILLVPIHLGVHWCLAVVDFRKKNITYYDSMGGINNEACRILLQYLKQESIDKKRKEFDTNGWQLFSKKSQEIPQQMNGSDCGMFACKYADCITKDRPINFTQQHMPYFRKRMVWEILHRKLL
The term inhibition denotes the change of the read-out against control, counted positive when it falls. Consider `FC(F)(F)c1ccc(-n2cn[nH]c2=S)cc1`, for which the inhibition was -0.325% (inactive).

Regarding `N/C(=N\OC(=O)N1c2ccccc2Sc2ccccc21)c1ccc(Br)cc1`, the inhibition was 45.8% (active).

In the case of `CC1=CC2=NC(=O)/C(=C/c3coc4ccccc4c3=O)C(=N)N2O1`, the inhibition is -38.6% (inactive).

With `CCOc1ncccc1C(=O)OCC(=O)Nc1cccc(S(=O)(=O)N2CCCCCC2)c1`, the inhibition was 2.06% (inactive).

Take `COC(=O)N/N=C/c1c[n+]([O-])c2ccccc2[n+]1[O-]`: the inhibition is 58.5% (active).

Take `COCCNc1nc2nonc2nc1N1CCCC1c1nccs1` (configuration not stated): the inhibition is -72.6% (inactive).

Regarding `COc1cc(/C=C2\CCCc3c2nc2ccccc2c3C(=O)O)cc(Cl)c1O`, the inhibition is 54.9% (active).

Turning to `CCCC(=O)N1CCC(CCC(=O)NC2CC2)CC1`, the inhibition is 2.3% (inactive).

Regarding `CN1CCN(/N=C/c2ccc(C#N)cc2)CC1`, the inhibition was 1.45% (inactive).

Regarding `Cc1ccccc1CN1C(=O)CSCC1(C)C(=O)Nc1c(C)cccc1C` (configuration not stated), the inhibition was -2.15% (inactive).

Regarding `Cc1cc(C(=O)N/N=C/c2ccc(N3CCOCC3)cc2)c(C)o1`, the inhibition is 33.5% (active).

For `CCN1C(=O)/C(=C2\SC(N3CCCCC3)=NC2=O)c2ccccc21`, the inhibition was 1.36% (inactive).

For `CCn1nc(C(=O)NNC(=O)C2CSC3(C)CCC(=O)N23)c2ccccc2c1=O` (configuration not stated), the inhibition was 1.35% (inactive).

As for `Cc1ccc(Nc2nc(Cl)c(C=O)s2)cc1`, the inhibition was -32.5% (inactive).

For the compound `CCOc1ccc(OCC(=O)OC(C)C(=O)NC2CCCCC2C)cc1` (configuration not stated), the inhibition was 0.477% (inactive).

Regarding `CC(C)c1cc(C(=O)N/N=C/c2ccoc2)c(O)c(C(C)C)c1`, the inhibition is 1.94% (inactive).

For the compound `CCC(=O)Nc1ccc(-c2ccc(N3CCCCC3)nn2)cc1`, the inhibition is -4.2% (inactive).

`COCC1CCN(C(=O)C2CCC(=O)N(Cc3cccc(C(F)(F)F)c3)C2)CC1` (configuration not stated): the inhibition is 2.83% (inactive).

On to `O=C(CSc1nnc(-c2ccncc2)n1-c1ccc(Cl)cc1)Nc1ccc(C(=O)O)cc1`, for which the inhibition is 0.469% (inactive).

With `CC(=O)c1cccc(-c2cnc3c(NC=O)cc(-c4ccc(N5CCN(C)CC5)cc4)cn23)c1`, the inhibition was 28% (inactive).

For `Cc1c(CN2CCC(n3nccc3NC(=O)CCc3ccccc3)CC2)cnn1C`, the inhibition was 2.13% (inactive).

Consider `CN(C)C(=O)c1cccc(-c2cnc3c(NC=O)cc(-c4ccc(C(=O)N5CCOCC5)cc4)cn23)c1`, for which the inhibition is -29.9% (inactive).

For the compound `COc1cc(Br)cc(/C=N/c2ncn[nH]2)c1O`, the inhibition is 10.2% (inactive).

Take `COCC(C)NC(=O)c1ccc(-n2nc(C(F)(F)F)cc2-c2cccs2)cc1` (configuration not stated): the inhibition was -1.75% (inactive).

On to `Cc1cc(C)cc(C(=O)OCC(=O)NCCNC(=O)COC(=O)c2cc(C)cc(C)c2)c1`, for which the inhibition is 0.612% (inactive).

As to `C=CC[C@@H](Cc1ccc(F)cc1)C(=O)OC[C@H]1CCCN1C(=O)[C@H](CC=C)CC(=O)N(CCO)Cc1ccccc1`, the inhibition was 0.419% (inactive).

For the compound `CCOC(=O)C1CCN(C(=O)CN2C(=O)c3cccnc3Oc3ccc(C)cc32)CC1`, the inhibition was 0.924% (inactive).

As to `C[C@H](C(=O)CC(=O)OC(C)(C)C)[C@H](O)c1ccc(C(F)(F)F)cc1`, the inhibition is 0.388% (inactive).

For `O=C(Nc1ccc(F)cc1F)N1CCCN(CCOc2ccccc2)CC1`, the inhibition was -1.95% (inactive).

With `COc1ccc(CC(=O)N[C@@H]2c3cc(OC)c(OC)cc3C[C@H]2OCc2ccccc2)cc1`, the inhibition was 2.95% (inactive).

For `CCCS(=O)(=O)N1CCCC(C(=O)NCCN2CCCCC2C)C1` (configuration not stated), the inhibition was -23.8% (inactive).

Consider `O=C(Nc1ccc2c(c1)OCCO2)C1c2ccccc2OCC(=O)N1Cc1ccccn1` (configuration not stated), for which the inhibition was -6.74% (inactive).

Regarding `Cc1ccc(Nc2nc(N)nc(CSc3nnc(C)s3)n2)cc1`, the inhibition is 3.47% (inactive).

With `c1coc(-c2nc3nc4ccccc4n3nc2-c2ccco2)c1`, the inhibition is 86.8% (active).

With `Cn1nnnc1SCC(=O)Nc1ccccc1C(=O)NC1CC1`, the inhibition is -4.1% (inactive).

Regarding `CCNc1nc(N)nc(-c2cc(Cl)ccc2OC)n1`, the inhibition is 0.684% (inactive).

On to `CC(=O)N(CC(O)CO)c1c(I)c(C(=O)NCC(O)CO)c(I)c(C(=O)NCC(O)CO)c1I` (configuration not stated), for which the inhibition was -0.483% (inactive).

Consider `CCOc1ccc(-c2c(C)n([O-])c3c([n+]2=O)CCCC3)cc1`, for which the inhibition was 0.993% (inactive).

With `Cc1ccc(S(=O)(=O)NC2CCCCCC2)cc1C(N)=O`, the inhibition was 1.4% (inactive).

As for `CSc1ccc(CN2C(=O)NC3(CCCCCC3)C2=O)cc1`, the inhibition was 1.11% (inactive).

For `Clc1cccc(Cc2c(-c3cccc(Cl)c3)nc3ccc(Cl)cn23)c1`, the inhibition is 18.5% (inactive).

As to `COc1cccc(/C=N/NC(=O)c2[nH]nc3c2CCc2ccccc2-3)c1O`, the inhibition is 48.9% (active).

Consider `Nn1c(SCc2ccccc2)nnc1C1CCCCC1`, for which the inhibition was 3.72% (inactive).

On to `CNCC[C@H](Oc1ccc(C(F)(F)F)cc1)c1ccccc1`, for which the inhibition was -0.124% (inactive).

Regarding `C=CC1=C(C(=O)O)N2C(=O)[C@@H](NC(=O)/C(=N/OCC(=O)O)c3csc(N)n3)[C@H]2SC1`, the inhibition was 56% (active).

Take `COc1ccc2c(c1)c(=O)c(C(=O)c1ccc(Cl)cc1)cn2CC(=O)Nc1ccc(F)cc1`: the inhibition was -1.49% (inactive).

As for `Cc1ccc(NC(=O)[C@H](Cc2ccccc2)NC(=O)CC[C@H]2O[C@@H](n3ccc(=O)[nH]c3=O)[C@H](O)[C@@H]2O)cc1C`, the inhibition is 1.31% (inactive).

Consider `O=C(c1ccc(-n2cnnn2)cc1)N1CCN(C(c2ccccc2)c2ccccc2)CC1`, for which the inhibition is 0.954% (inactive).

As for `CNc1nccc(-c2ccc(Cl)cc2)c1C#N`, the inhibition is -1.17% (inactive).

In the case of `COc1ccc(N2CCN(C(=O)c3ccc(N4CCCCS4(=O)=O)cc3)CC2)cc1`, the inhibition is -2.08% (inactive).

In the case of `CCOC(=O)N(C)c1c(CC)nc2c(OCc3ccccc3C(=O)OC)cccn12`, the inhibition was 0.268% (inactive).

Regarding `CCCCn1nnnc1NCc1cc(OC)c(OC)c(OC)c1`, the inhibition is 1.02% (inactive).

With `Cc1ccc(NC(=O)Cn2c(=O)n(CCC(=O)NC3CCN(Cc4ccccc4)CC3)c(=O)c3ccccc32)cc1`, the inhibition was 2.04% (inactive).

In the case of `CCCCCn1nnnc1-c1nc2cc3ccccc3cc2[nH]c1=O`, the inhibition was 70.6% (active).

For the compound `COc1ccc(CCNS(=O)(=O)c2cc3c(cc2C)NC(=O)CO3)cc1OC`, the inhibition is 2.06% (inactive).

Turning to `CCC1([N+](=O)[O-])COC(c2ccc(C(C)C)cc2)OC1` (configuration not stated), the inhibition was 2.7% (inactive).

`COc1ccc(CC2c3cc(OC)c(OC)cc3CC[N+]2(C)CCC(=O)OCCCCCOC(=O)CC[N+]2(C)CCc3cc(OC)c(OC)cc3C2Cc2ccc(OC)c(OC)c2)cc1OC` (configuration not stated): the inhibition was -1.31% (inactive).

Turning to `COc1ccc(OC)c(C2C3=C(N=c4s/c(=C\c5cccc(O)c5)c(=O)n42)c2ccccc2CC3)c1` (configuration not stated), the inhibition was 45.9% (active).

`CC(/C=C/C1(O)C(C)CC(=O)CC1(C)C)OC1OC(CO)C(O)C(O)C1O` (configuration not stated): the inhibition is -6.63% (inactive).

Take `COC(=O)c1ccc(CNC(=O)C2CCC(=O)N(Cc3ccccn3)C2)cc1` (configuration not stated): the inhibition is 0.319% (inactive).

In the case of `Fc1cccc(Cc2c(-c3cccc(Cl)c3)nc3ccc(Br)cn23)c1`, the inhibition is 45.8% (active).

In the case of `O=C(CN1CCOCC1)Nc1c(-c2ccccc2)c2cc(Br)ccc2[nH]c1=O`, the inhibition is -0.407% (inactive).

In the case of `CCc1ccc(C(=O)NN=C2CCCCCC2)s1`, the inhibition is 1.74% (inactive).

Consider `CCOC(=O)C1CCN(Cc2ccc(-c3ccccc3)cc2)CC1`, for which the inhibition is -0.00995% (inactive).

`Fc1ccc(CNCc2ccc(Br)cc2)cc1`: the inhibition is 0.319% (inactive).

For the compound `COc1ccc(C(=O)OC(C)C(=O)NC2CCCC2)cc1S(=O)(=O)N1CCOCC1` (configuration not stated), the inhibition is 2.06% (inactive).

For the compound `COc1ccc(Cl)cc1C=CC=NNC(=O)c1ccncc1`, the inhibition is 2.79% (inactive).

For the compound `NC(=O)C1(Nc2ccc([N+](=O)[O-])cc2)CCCC1`, the inhibition is -1.76% (inactive).

Turning to `Cc1cccc(NC(=O)N(Cc2cc3cc(C)cc(C)c3[nH]c2=O)CC2COCCO2)c1` (configuration not stated), the inhibition was 1.21% (inactive).

For `CNC(=S)N/N=C/c1ccc(N2CCOCC2)s1`, the inhibition was -70.3% (inactive).

Regarding `COc1ncnc2c1N=C1CC(C)(C)CC(N)=C1S2`, the inhibition is 33.8% (active).

`O=C(Cc1ccc(Cl)cc1)NC(=S)Nc1ccccc1O`: the inhibition is 0.309% (inactive).

As for `O=[N+]([O-])c1cc(S(=O)(=O)Nc2cccc(Cl)c2)ccc1N=Nc1c(O)[nH]c2ccccc12`, the inhibition is 7.59% (inactive).

For `N#CCC(=O)NC1CCC(CC2CCC(NC(=O)CC#N)CC2)CC1` (configuration not stated), the inhibition is -0.386% (inactive).

On to `CCN(CC)S(=O)(=O)c1cc([N+](=O)[O-])ccc1N=Nc1c(O)n(C)c2ccccc12`, for which the inhibition is 38.9% (active).

`O=C(NC1CCCCC1)C1CC(=O)N(CCc2ccccc2)C1` (configuration not stated): the inhibition is 1.46% (inactive).

In the case of `COc1ccccc1-c1noc(CSc2nc(C)cc(=O)[nH]2)n1`, the inhibition was 0.334% (inactive).

On to `O=C(O)CCCC(=O)N1N=C(c2ccco2)CC1c1ccco1` (configuration not stated), for which the inhibition is 0.794% (inactive).

Take `Cc1cc2c(cc1C)NC1(C[C@H]3CCC(=O)N4CC[C@@H](C1)[C@@H]34)C(=NC(C)(C)CC(C)(C)C)N2` (some centres not stated): the inhibition was 2.4% (inactive).

Take `Cc1nn(-c2ccccc2)c(CC(C)(C)C(=O)O)c1C(=O)O`: the inhibition was 1.05% (inactive).

With `COc1ccc(/C=C(\NC(=O)c2ccc(OCC(C)C)cc2)C(=O)OCc2ccco2)cc1`, the inhibition was -2.88% (inactive).

Regarding `COc1ccc(N2C(=O)C3C(C2=O)C(C(=O)c2ccccc2)N2CCCC32)cc1` (configuration not stated), the inhibition was 40% (active).

Consider `CCOC(=O)N1CCN(CC(=O)c2ccc3c(c2)CCN3)CC1`, for which the inhibition was -2.56% (inactive).

Turning to `Cc1ccccc1Nc1c(-c2ccccc2)nc2ncccn12`, the inhibition was 14.2% (inactive).

On to `CC(=O)NC1(c2cccc(F)c2)CCN(CC(=O)NC(C)C)CC1`, for which the inhibition is -0.563% (inactive).

Take `N#Cc1ccc(C(c2ccc(C#N)cc2)n2cncn2)cc1`: the inhibition was -1.95% (inactive).

In the case of `O=C(CCN1C(=O)c2ccccc2C1=O)NNC(=O)c1ccc(Cl)cc1Cl`, the inhibition was 1.7% (inactive).

On to `O=C1/C(=C\c2ccc(O)cc2)CCC1CNc1ccc(Cl)cc1` (configuration not stated), for which the inhibition is -58.8% (inactive).

Consider `COc1ccc(N2CCC(N3CCN(C)C(CCO)C3)CC2)cc1` (configuration not stated), for which the inhibition was -1.06% (inactive).

With `CC(C)Cn1cnc2c1c(=O)n(CC(O)c1ccccc1)c(=O)n2CC(C)C` (configuration not stated), the inhibition is 1.26% (inactive).

For `Cc1oc2c(F)c(F)c(F)c(F)c2c1S(=O)(=O)Nc1cccc(C(F)(F)F)c1`, the inhibition is 0.0743% (inactive).

As to `COc1ccc(C=C2CCC3C(CCCC34OCCO4)C2=O)cc1` (configuration not stated), the inhibition was 0.924% (inactive).
